{"source": "paper PMC7723568", "about": "(Annals of Translational Medicine, 2020)", "key": {"MKN-45 cells": {"system": "MKN-45 cells", "test": "Immunofluorescence staining of MKN-45 cells", "format": "cell-based", "conditions": "5 µM FITC-labeled peptide, 37 °C, 10 min, co-stained with anti-CD44v6 antibody", "procedure,_shortened": "(§1)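 Gastric cancer cells were grown in RPMI 1640 with 10% FBS and seeded on coverslips overnight. They were fixed in 4% paraformaldehyde and blocked in 3% BSA. Cells were labelled with monoclonal anti-CD44v6 (1:500, 1 h) and a Cy3 secondary, then with 5 µM FITC-peptide at 37 °C for 10 min. Nuclei were stained with DAPI; imaging was by fluorescence microscopy at ×400.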"}, "[1]": {"system": "HEK-293 cells transfected with empty plasmids", "test": "Immunofluorescence staining of HEK-293 cells transfected with empty plasmid", "format": "cell-based, human", "conditions": "5 µM rhodamine B-labeled peptide; GFP reporter", "procedure,_shortened": "(§2)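 HEK-293 cells were grown in DMEM with 10% FBS and transfected 48 h beforehand with a GFP-reporter CD44v3–v10 plasmid or an empty plasmid. Cells were fixed in 4% paraformaldehyde and blocked in 3% BSA. They were then stained with 5 µM rhodamine B-labelled peptide, with scrambled peptide as control. Nuclei were stained with DAPI, and cells were imaged by fluorescence microscopy at ×400.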"}, "MKN-28 cells": {"system": "MKN-28 cells", "test": "Immunofluorescence staining of MKN-28 cells", "format": "cell-based", "conditions": "5 µM FITC-labeled peptide, 37 °C, 10 min, co-stained with anti-CD44v6 antibody", "procedure,_shortened": "as §1"}, "SGC-7901 cells": {"system": "SGC-7901 cells", "test": "Immunofluorescence staining of SGC-7901 cells", "format": "cell-based", "conditions": "5 µM FITC-labeled peptide, 37 °C, 10 min, co-stained with anti-CD44v6 antibody", "procedure,_shortened": "as §1"}, "[2]": {"system": "excised tumor and organs (liver, stomach, kidney, lung, heart) of SGC-7901 xenograft mice", "test": "Biodistribution: fluorescence imaging of excised tumor and organs", "format": "in vivo, BALB/c-nu/nu mice", "conditions": "FITC labeled, 1 µg/g, i.v., 3 h after injection"}, "[3]": {"system": "CD44v3–v10 over expressed HEK-293 cells", "test": "Immunofluorescence staining of CD44v3–v10 over expressed HEK-293 cells", "format": "cell-based, human", "conditions": "5 µM rhodamine B-labeled peptide; GFP reporter", "procedure,_shortened": "as §2"}, "[4]": {"system": "CD44v3–v10 over expressed HEK-293 cells", "format": "binding, human", "conditions": "in words; 1×10^10 pfu/well, 37 °C, 1 h", "procedure,_shortened": "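HEK-293 cells were transfected with a CD44v3–v10 plasmid or an empty plasmid, and assayed 48 h later. Candidate or unrelated phages (1×10^10 pfu/well) were bound for 1 h at 37 °C, then washed six times. Detection used goat anti-M13 (1:200), HRP secondary (1:5,000) and TMB, read at OD450. Selectivity = (ODpv – ODbv)/(ODpc – ODbc), with backgrounds from cells without phage. Triplicate, mean ± SD.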"}, "[5]": {"system": "SGC-7901 subcutaneous GC xenograft", "test": "In vivo fluorescence imaging of SGC-7901 xenograft models", "set-up": "species or system BALB/c-nu/nu mice", "conditions": "FITC labeled, 1 µg/g body weight, tail vein", "procedure,_shortened": "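Male BALB/c nude mice (4–5 weeks, 20–25 g) received 5×10^6 SGC-7901 cells subcutaneously in the axilla, and tumours grew about 3 weeks to 1 cm3. Mice were randomised to two groups of ten. Each group received FITC-peptide probe or FITC-scrambled peptide, 1 µg/g via the tail vein. Under isoflurane, five mice per group were imaged every half hour until the probe was excreted. Signal was expressed as (p/sec/cm2/sr)/(µW/cm2), mean ± SE.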"}, "CD44v3–v10 protein": {"biological_target": "CD44v3–v10 protein (Homo sapiens, UniProt P16070)", "sequence (P16070 21-699 isoform P16070-4 limits assumed)": "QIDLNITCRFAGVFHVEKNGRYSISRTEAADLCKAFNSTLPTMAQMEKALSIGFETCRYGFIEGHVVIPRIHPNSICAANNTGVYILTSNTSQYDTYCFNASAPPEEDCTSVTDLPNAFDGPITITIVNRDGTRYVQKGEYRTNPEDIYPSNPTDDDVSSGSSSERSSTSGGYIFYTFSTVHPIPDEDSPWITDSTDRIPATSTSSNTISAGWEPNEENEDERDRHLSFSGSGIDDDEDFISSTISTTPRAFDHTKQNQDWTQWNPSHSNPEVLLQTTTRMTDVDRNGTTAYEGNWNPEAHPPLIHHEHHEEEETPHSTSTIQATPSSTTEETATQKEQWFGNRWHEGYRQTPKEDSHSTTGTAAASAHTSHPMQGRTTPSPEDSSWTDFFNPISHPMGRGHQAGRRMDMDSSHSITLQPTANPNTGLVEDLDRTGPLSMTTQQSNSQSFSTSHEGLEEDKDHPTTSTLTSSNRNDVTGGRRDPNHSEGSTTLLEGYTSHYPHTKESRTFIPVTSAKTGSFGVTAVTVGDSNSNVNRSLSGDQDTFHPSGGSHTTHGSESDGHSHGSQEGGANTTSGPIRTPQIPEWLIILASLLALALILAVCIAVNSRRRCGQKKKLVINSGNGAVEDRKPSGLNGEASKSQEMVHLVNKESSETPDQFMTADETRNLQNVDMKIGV", "test": "Binding affinity to CD44v3–v10 protein", "procedure,_shortened": "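Biotin-labelled peptide at a range of concentrations was incubated with immobilised recombinant CD44v3–v10 protein, with BSA as the comparison surface. Bound peptide was read as OD values, as in the competitive ELISA. Kd came from fitted binding curves and Scatchard plots. A scrambled peptide was the control. Each point was measured three times, mean ± SD.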"}, "[6]": {"system": "Recombinant CD44v3–v10 protein", "test": "Competitive inhibition ELISA on recombinant CD44v3–v10 protein", "format": "binding, human", "conditions": "in words; CD44v3–v10 protein 1 µg/well; various peptide concentrations; n = 3", "procedure,_shortened": "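Plates were coated with recombinant CD44v3–v10 protein (1 µg/well) and preincubated with candidate or control peptide at various concentrations. Candidate phage binding was then read by phage ELISA: goat anti-M13 (1:200), HRP secondary (1:5,000), TMB, OD450. Inhibition = 100% – 100%×(ODt – ODb)/(ODi – ODb), where ODb is wells lacking anti-M13 antibody.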"}}, "note": "Entries after “also recorded” stand apart in the source; their conditions may differ. Where no end group is shown, it is not given here.", "data": [{"sequence": "EHDNTGMLYSVD [control peptide]", "values": [{"measurement": "Fluorescent staining of MKN-45", "setting": "MKN-45 cells", "result": "only background staining"}, {"measurement": "Fluorescent staining of HEK-293 transfected with empty plasmid", "setting": "[1]", "result": "only background staining"}, {"measurement": "Fluorescent staining of MKN-28", "setting": "MKN-28 cells", "result": "only background staining"}, {"measurement": "Fluorescent staining of SGC-7901", "setting": "SGC-7901 cells", "result": "only background staining"}, {"measurement": "Distribution in liver and kidney", "setting": "[2]", "result": "distributed in liver and kidney"}, {"measurement": "Strong fluorescence on excised tumor tissue (mice positive/total)", "setting": "[2]; five mice per group", "result": "not control group"}, {"measurement": "Fluorescent staining of CD44v3–v10 over expressed HEK-293", "setting": "[3]", "result": "only background staining"}]}, {"sequence": "ELTVMGYYPGMS [C3]", "values": [{"measurement": "Binding activity / affinity / selectivity ranking in phage ELISA", "setting": "[4]", "result": "highest binding activity and frequency; also recorded: second highest selectivity; also recorded: highest affinity"}]}, {"sequence": "ELTVMGYYPGMS [ELT, ELTVMGYYPGMS]", "values": [{"measurement": "Distribution in liver and kidney", "setting": "[2]", "result": "distributed in liver and kidney"}, {"measurement": "Elimination (fluorescence signal four hours after injection)", "setting": "[5]; 4 h", "result": "nearly undetectable"}, {"measurement": "Time of top fluorescent intensity in tumor", "setting": "[5]; n = 5", "result": 3, "unit": "h"}, {"measurement": "Kd", "setting": "CD44v3–v10 protein", "result": 611, "unit": "nM"}]}, {"sequence": "THMPSDPGMNLL", "values": [{"measurement": "Inhibition of candidate phage binding by displayed peptide", "setting": "[6]", "result": "dose-dependent manner"}]}, {"sequence": "THMPSDPGMNLL [C1]", "values": [{"measurement": "Binding activity / affinity / selectivity ranking in phage ELISA", "setting": "[4]", "result": "highest binding activity and frequency; also recorded: considerable affinity"}]}]}
